Results as given in ChEMBL document CHEMBL1157765, “Synthesis of DOTA-conjugated multimeric [Tyr3]octreotide peptides via a combination of Cu(I)-catalyzed "click" cycloaddition and thio acid/sulfonyl azide "sulfo-click" amidation and their in vivo evaluation” (J Med Chem, 2010).
Values belong to the compound of their own block, whether it stands above or below them.

How the values were obtained:
[1] = Octanol-water partition coefficient, log D at pH 7.4; type: physicochemical
Summary of the method: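 ¹¹¹In-labeled conjugate (~148 kBq) in PBS pH 7.4 mixed 1:1 with n-octanol and shaken 2 min. Phases separated by centrifugation (5 min, 250g); triplicate aliquots of each layer γ-counted. log D = log₁₀(octanol counts/aqueous counts), from at least two independent experiments.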

Stomach [2] = assay: Biodistribution in stomach of BALB/c mouse bearing rat AR42J cells at 0.37 MBq, iv after 6 hrs; type: ADME, organism-based, AR-42J; settings: in vivo
Summary of the method: (§1)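 AR42J tumor grown in right flank of male BALB/c nude mice (20-25 g, 6-8 weeks) by sc injection of 5 × 10⁶ cells; used after ~2 weeks at 4-6 mm diameter. Groups of five received 0.37 MBq (0.1 μg) ¹¹¹In-DOTA conjugate iv via tail vein (labeled in 0.25 M NH₄OAc pH 5.5, 95 °C, 15 min). Tissues dissected at 2, 6 or 24 h, weighed, γ-counted against 1% injected-activity standards; %ID/g, mean ± SD.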

Blood [3] = assay: Biodistribution in blood of BALB/c mouse bearing rat AR42J cells at 0.37 MBq, iv after 24 hrs; type: ADME, organism-based, AR-42J; settings: in vivo; summary of the method: as §1
[4] = Biodistribution in adrenal gland of BALB/c mouse bearing rat AR42J cells at 0.37 MBq, iv after 2 hrs under cold condition; type: ADME, organism-based, AR-42J; settings: in vivo
Summary of the method: (§2)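 Receptor block: groups of three AR42J tumor-bearing male BALB/c nude mice co-injected iv via tail vein with 0.37 MBq (0.1 μg) ¹¹¹In-DOTA conjugate plus 50 μg octreotide. Killed by CO₂/O₂ at 2 h; blood, tumor and tissues dissected, weighed and γ-counted against 1% injected-activity standards; %ID/g reported as mean ± SD.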

Liver [5] = assay: Biodistribution in liver of BALB/c mouse bearing rat AR42J cells at 0.37 MBq, iv after 6 hrs; type: ADME, organism-based, AR-42J; settings: in vivo; summary of the method: as §1
[6] = Biodistribution in tumor of BALB/c mouse bearing rat AR42J cells at 0.37 MBq, iv after 6 hrs; type: ADME, organism-based, Neoplasm, AR-42J; settings: in vivo; summary of the method: as §1
Blood [7] = assay: Biodistribution in blood of BALB/c mouse bearing rat AR42J cells at 0.37 MBq, iv after 2 hrs under cold condition; type: ADME, organism-based, AR-42J; settings: in vivo; summary of the method: as §2
Pancreas [8] = assay: Biodistribution in pancreas of BALB/c mouse bearing rat AR42J cells at 0.37 MBq, iv after 2 hrs; type: ADME, organism-based, AR-42J; settings: in vivo; summary of the method: as §1
Liver [9] = assay: Biodistribution in liver of BALB/c mouse bearing rat AR42J cells at 0.37 MBq, iv after 2 hrs under cold condition; type: ADME, organism-based, AR-42J; settings: in vivo; summary of the method: as §2
[10] = Biodistribution in adrenal gland of BALB/c mouse bearing rat AR42J cells at 0.37 MBq, iv after 6 hrs; type: ADME, organism-based, AR-42J; settings: in vivo; summary of the method: as §1
Kidney [11] = assay: Biodistribution in kidney of BALB/c mouse bearing rat AR42J cells at 0.37 MBq, iv after 2 hrs under cold condition; type: ADME, organism-based, AR-42J; settings: in vivo; summary of the method: as §2
Kidney [12] = assay: Biodistribution in kidney of BALB/c mouse bearing rat AR42J cells at 0.37 MBq, iv after 2 hrs; type: ADME, organism-based, AR-42J; settings: in vivo; summary of the method: as §1
[13] = molecular target: Somatostatin receptor type 2 (Rattus norvegicus, UniProt P30680); assay: Displacement of [111In]DOTA0,Tyr3]octreotide from SSTR2 receptor in rat AR42J cells; type: cell-based, AR-42J
Sequence of Somatostatin receptor type 2 (P30680 whole entry): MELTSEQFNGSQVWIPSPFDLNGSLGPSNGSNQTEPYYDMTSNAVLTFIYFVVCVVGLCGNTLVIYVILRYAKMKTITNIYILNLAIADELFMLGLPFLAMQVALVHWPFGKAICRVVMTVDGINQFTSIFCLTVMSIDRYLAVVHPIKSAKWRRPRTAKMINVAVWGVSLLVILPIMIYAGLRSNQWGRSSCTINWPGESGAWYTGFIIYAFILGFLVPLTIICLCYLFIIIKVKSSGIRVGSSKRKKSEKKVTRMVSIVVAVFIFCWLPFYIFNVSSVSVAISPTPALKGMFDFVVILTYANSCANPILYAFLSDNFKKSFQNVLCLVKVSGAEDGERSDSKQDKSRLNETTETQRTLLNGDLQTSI
Summary of the method: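 AR42J cells (DMEM, 10% FCS, 37 °C, 5% CO₂) seeded 8 × 10⁵/well and grown to confluence, washed with DMEM + 0.1% BSA. Incubated 3 h at 37 °C with [¹¹¹In-DOTA⁰,Tyr³]octreotide tracer (40 000 dpm) and unlabeled peptide at 0.1-300 nM. Washed twice; cell-bound activity γ-counted. IC₅₀ from fitted sigmoidal displacement curves with 95% CI.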

[14] = Biodistribution in tumor of BALB/c mouse bearing rat AR42J cells at 0.37 MBq, iv after 24 hrs; type: ADME, organism-based, Neoplasm, AR-42J; settings: in vivo; summary of the method: as §1
Blood [15] = assay: Biodistribution in blood of BALB/c mouse bearing rat AR42J cells at 0.37 MBq, iv after 2 hrs; type: ADME, organism-based, AR-42J; settings: in vivo; summary of the method: as §1
[16] = Biodistribution in adrenal gland of BALB/c mouse bearing rat AR42J cells at 0.37 MBq, iv after 2 hrs; type: ADME, organism-based, AR-42J; settings: in vivo; summary of the method: as §1
Kidney [17] = assay: Biodistribution in kidney of BALB/c mouse bearing rat AR42J cells at 0.37 MBq, iv after 24 hrs; type: ADME, organism-based, AR-42J; settings: in vivo; summary of the method: as §1
Pancreas [18] = assay: Biodistribution in pancreas of BALB/c mouse bearing rat AR42J cells at 0.37 MBq, iv after 6 hrs; type: ADME, organism-based, AR-42J; settings: in vivo; summary of the method: as §1
Stomach [19] = assay: Biodistribution in stomach of BALB/c mouse bearing rat AR42J cells at 0.37 MBq, iv after 24 hrs; type: ADME, organism-based, AR-42J; settings: in vivo; summary of the method: as §1
[20] = Biodistribution in tumor of BALB/c mouse bearing rat AR42J cells at 0.37 MBq, iv after 2 hrs under cold condition; type: ADME, organism-based, Neoplasm, AR-42J; settings: in vivo; summary of the method: as §2
Kidney [21] = assay: Biodistribution in kidney of BALB/c mouse bearing rat AR42J cells at 0.37 MBq, iv after 6 hrs; type: ADME, organism-based, AR-42J; settings: in vivo; summary of the method: as §1
Liver [22] = assay: Biodistribution in liver of BALB/c mouse bearing rat AR42J cells at 0.37 MBq, iv after 24 hrs; type: ADME, organism-based, AR-42J; settings: in vivo; summary of the method: as §1
Pancreas [23] = assay: Biodistribution in pancreas of BALB/c mouse bearing rat AR42J cells at 0.37 MBq, iv after 2 hrs under cold condition; type: ADME, organism-based, AR-42J; settings: in vivo; summary of the method: as §2
Pancreas [24] = assay: Biodistribution in pancreas of BALB/c mouse bearing rat AR42J cells at 0.37 MBq, iv after 24 hrs; type: ADME, organism-based, AR-42J; settings: in vivo; summary of the method: as §1
Liver [25] = assay: Biodistribution in liver of BALB/c mouse bearing rat AR42J cells at 0.37 MBq, iv after 2 hrs; type: ADME, organism-based, AR-42J; settings: in vivo; summary of the method: as §1
[26] = Biodistribution in tumor of BALB/c mouse bearing rat AR42J cells at 0.37 MBq, iv after 2 hrs; type: ADME, organism-based, Neoplasm, AR-42J; settings: in vivo; summary of the method: as §1
Stomach [27] = assay: Biodistribution in stomach of BALB/c mouse bearing rat AR42J cells at 0.37 MBq, iv after 2 hrs under cold condition; type: ADME, organism-based, AR-42J; settings: in vivo; summary of the method: as §2
Blood [28] = assay: Biodistribution in blood of BALB/c mouse bearing rat AR42J cells at 0.37 MBq, iv after 6 hrs; type: ADME, organism-based, AR-42J; settings: in vivo; summary of the method: as §1
Stomach [29] = assay: Biodistribution in stomach of BALB/c mouse bearing rat AR42J cells at 0.37 MBq, iv after 2 hrs; type: ADME, organism-based, AR-42J; settings: in vivo; summary of the method: as §1
[30] = Biodistribution in adrenal gland of BALB/c mouse bearing rat AR42J cells at 0.37 MBq, iv after 24 hrs; type: ADME, organism-based, AR-42J; settings: in vivo; summary of the method: as §1

logD [1]: -3.59
SMILES: C[C@@H](O)[C@@H]1NC(=O)[C@H](CCCCN)NC(=O)[C@@H](Cc2c[nH]c3ccccc23)NC(=O)[C@H](Cc2ccc(O)cc2)NC(=O)[C@@H](NC(=O)[C@@H](Cc2ccccc2)NC(=O)CCCCCn2cc(CO)nn2)CSSC[C@@H](C(=O)N[C@H](CO)[C@@H](C)O)NC1=O

Drug uptake (Stomach [2]): 7.78 % ID/g
Drug uptake (Blood [3]): 0.17 % ID/g
Drug uptake [4]: 1.56 % ID/g
Drug uptake (Liver [5]): 14.92 % ID/g
logD [1]: -1.79
Drug uptake [6]: 30.91 % ID/g
Drug uptake (Blood [7]): 2.31 % ID/g
Drug uptake (Pancreas [8]): 2.96 % ID/g
Drug uptake (Liver [9]): 22.67 % ID/g
Drug uptake [10]: 2.49 % ID/g
Drug uptake (Kidney [11]): 57.78 % ID/g
Drug uptake (Kidney [12]): 92.2 % ID/g
IC50 [13]: 2.45 nM
Drug uptake [14]: 12.14 % ID/g
Drug uptake (Blood [15]): 1.52 % ID/g
Drug uptake [16]: 2.69 % ID/g
Drug uptake (Kidney [17]): 11.74 % ID/g
Drug uptake (Pancreas [18]): 1.69 % ID/g
Drug uptake (Stomach [19]): 2.97 % ID/g
Drug uptake [20]: 5.55 % ID/g
Drug uptake (Kidney [21]): 65.61 % ID/g
Drug uptake (Liver [22]): 5.54 % ID/g
Drug uptake (Pancreas [23]): 1.18 % ID/g
Drug uptake (Pancreas [24]): 0.36 % ID/g
Drug uptake (Liver [25]): 18.67 % ID/g
Drug uptake [26]: 25.31 % ID/g
Drug uptake (Stomach [27]): 3.46 % ID/g
Drug uptake (Blood [28]): 0.86 % ID/g
Drug uptake (Stomach [29]): 10.21 % ID/g
Drug uptake [30]: 1.27 % ID/g
SMILES: C[C@@H](O)[C@@H]1NC(=O)[C@H](CCCCN)NC(=O)[C@@H](Cc2c[nH]c3ccccc23)NC(=O)[C@H](Cc2ccc(O)cc2)NC(=O)[C@@H](NC(=O)[C@@H](Cc2ccccc2)NC(=O)CCCCCn2cc(COc3cc(OCc4cn(CCCCCC(=O)N[C@H](Cc5ccccc5)C(=O)N[C@H]5CSSC[C@@H](C(=O)N[C@H](CO)[C@@H](C)O)NC(=O)[C@H]([C@@H](C)O)NC(=O)[C@H](CCCCN)NC(=O)[C@@H](Cc6c[nH]c7ccccc67)NC(=O)[C@H](Cc6ccc(O)cc6)NC5=O)nn4)cc(C(=O)NS(=O)(=O)CCNC(=O)CN4CCN(CC(=O)O)CCN(CC(=O)O)CCN(CC(=O)O)CC4)c3)nn2)CSSC[C@@H](C(=O)N[C@H](CO)[C@@H](C)O)NC1=O
